In ChEMBL document CHEMBL4706482, “Structural optimization of aminopyrimidine-based CXCR4 antagonists” (Eur J Med Chem, 2020):
The source made the active and inactive calls. The rule behind the calls is not given here.

Tests used:
[1] = target: T1, C-X-C chemokine receptor type 4 (Homo sapiens, UniProt P61073); assay: Antagonist activity at CXCR4 in human HPBALL cells assessed as inhibition of APC-conjugate clone 12G5 antibody signal incubated for 3 hrs by flow cytometric analysis; assay type: cell-based
Target sequence in this assay (P61073 whole entry): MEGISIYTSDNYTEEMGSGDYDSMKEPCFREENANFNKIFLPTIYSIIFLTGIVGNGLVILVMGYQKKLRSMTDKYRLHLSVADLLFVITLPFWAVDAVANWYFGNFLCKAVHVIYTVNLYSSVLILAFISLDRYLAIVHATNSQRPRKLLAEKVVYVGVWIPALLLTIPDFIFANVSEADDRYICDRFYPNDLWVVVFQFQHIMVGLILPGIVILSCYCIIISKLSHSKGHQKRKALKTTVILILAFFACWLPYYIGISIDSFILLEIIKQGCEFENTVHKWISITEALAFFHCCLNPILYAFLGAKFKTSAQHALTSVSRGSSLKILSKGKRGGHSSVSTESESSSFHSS

Hepa1-6 = assay: Cytotoxicity against […] cells assessed as reduction in cell viability up to 1000 nM by CellTiter-Glo assay; assay type: functional, cell-based; settings: dose nM <=1000
[2] = target: Voltage-gated inwardly rectifying potassium channel KCNH2 (Homo sapiens, UniProt Q12809); assay: Inhibition of human ERG stably expressed in CHO cells after 4 mins; assay type: cell-based
Voltage-gated inwardly rectifying potassium channel KCNH2, sequence (Q12809 whole entry): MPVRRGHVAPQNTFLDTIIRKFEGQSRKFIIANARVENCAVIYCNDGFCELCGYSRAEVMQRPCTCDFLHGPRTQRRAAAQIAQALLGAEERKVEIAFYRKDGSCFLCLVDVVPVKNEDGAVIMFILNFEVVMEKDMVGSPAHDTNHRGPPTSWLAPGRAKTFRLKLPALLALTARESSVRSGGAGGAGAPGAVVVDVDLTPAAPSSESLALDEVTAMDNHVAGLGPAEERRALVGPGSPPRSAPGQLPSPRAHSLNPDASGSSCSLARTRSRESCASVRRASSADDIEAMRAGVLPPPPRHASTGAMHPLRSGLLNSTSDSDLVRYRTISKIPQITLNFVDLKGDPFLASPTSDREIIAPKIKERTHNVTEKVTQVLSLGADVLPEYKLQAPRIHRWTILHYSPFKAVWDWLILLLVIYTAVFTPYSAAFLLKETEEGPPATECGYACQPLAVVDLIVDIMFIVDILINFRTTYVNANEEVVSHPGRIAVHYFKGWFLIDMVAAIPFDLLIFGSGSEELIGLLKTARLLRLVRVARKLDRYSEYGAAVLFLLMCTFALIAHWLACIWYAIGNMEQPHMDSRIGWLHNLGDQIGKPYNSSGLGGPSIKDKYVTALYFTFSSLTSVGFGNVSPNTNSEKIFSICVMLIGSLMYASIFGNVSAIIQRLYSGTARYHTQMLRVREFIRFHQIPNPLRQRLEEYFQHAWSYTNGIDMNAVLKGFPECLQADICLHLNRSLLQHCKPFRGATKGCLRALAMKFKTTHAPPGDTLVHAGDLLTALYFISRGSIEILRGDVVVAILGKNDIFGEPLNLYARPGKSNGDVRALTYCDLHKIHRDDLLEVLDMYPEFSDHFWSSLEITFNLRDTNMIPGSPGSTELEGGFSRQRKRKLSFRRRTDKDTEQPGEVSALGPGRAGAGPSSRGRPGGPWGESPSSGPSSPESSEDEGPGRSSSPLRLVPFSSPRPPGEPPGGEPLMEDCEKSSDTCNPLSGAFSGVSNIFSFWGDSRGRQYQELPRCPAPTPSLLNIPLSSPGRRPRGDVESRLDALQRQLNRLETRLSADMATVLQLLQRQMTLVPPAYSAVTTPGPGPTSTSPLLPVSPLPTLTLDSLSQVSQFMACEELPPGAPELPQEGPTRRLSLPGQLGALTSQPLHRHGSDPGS
Procedure, shortened: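 hERG-expressing CHO cells on automated QPatch. Holding potential -80 mV, 500 ms step to +20 mV, tail current measured at -50 mV, pulses every 20 s. External solution 4 mM K⁺, 1 mM Mg²⁺, 2 mM Ca²⁺. Effect quantified 4 min after compound application.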

[3] = target: T1, C-X-C chemokine receptor type 4; assay: Antagonist activity at CXCR4 in human MDA-MB-231 cells assessed as inhibition of CXCL12-mediated chemotaxis at 100 nM after 22 hrs by transwell assay; settings: filed as antagonist
Target sequence in this assay (P61073 whole entry, looked up): as the sequence (P61073 whole entry) above

[4] = Protein binding in mouse plasma; assay type: ADME, cell-free; settings: read-out: PPB (converted)
CYP2D6 = CYP2D6 (Homo sapiens, UniProt P10635); assay: Inhibition of CYP2D6 in human liver microsomes using dextromethorphan as substrate at 10 uM preincubated for 10 mins followed by NADPH addition and measured after 10 mins by LC-MS/MS analysis relative to control; assay type: ADME; settings: probe dextromethorphan, time 20 min
CYP2D6, sequence (P10635 whole entry): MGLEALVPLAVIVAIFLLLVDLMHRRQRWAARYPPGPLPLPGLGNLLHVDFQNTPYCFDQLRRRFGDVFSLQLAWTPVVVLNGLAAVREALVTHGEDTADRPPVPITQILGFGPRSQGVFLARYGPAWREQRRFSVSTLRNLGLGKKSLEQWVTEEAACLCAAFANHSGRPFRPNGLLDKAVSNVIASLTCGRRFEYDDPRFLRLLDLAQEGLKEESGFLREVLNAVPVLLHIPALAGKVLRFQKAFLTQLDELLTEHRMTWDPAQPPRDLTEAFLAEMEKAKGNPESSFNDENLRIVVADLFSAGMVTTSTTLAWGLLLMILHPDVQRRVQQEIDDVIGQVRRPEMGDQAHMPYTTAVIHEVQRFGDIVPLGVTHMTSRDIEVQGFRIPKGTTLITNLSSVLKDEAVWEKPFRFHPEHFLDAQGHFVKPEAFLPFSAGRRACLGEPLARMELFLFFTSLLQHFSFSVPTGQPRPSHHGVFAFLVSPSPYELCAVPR
Procedure, shortened: (§1)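 Human liver microsomes 0.2 mg/mL in 100 mM phosphate, pH 7.4, compound 10 µM, probe substrate midazolam 1 µM (CYP3A4) or dextromethorphan 5 µM (CYP2D6). After a 10 min preincubation, reaction started with 1 mM NADPH, 37 °C for 10 min, then stopped with cold acetonitrile. Metabolites quantified by LC-MS/MS. Triplicate incubations.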

[5] = Protein binding in human plasma; assay type: ADME, cell-free; settings: read-out: PPB
[6] = Half life in rat liver microsomes at 1 uM preincubated for 10 mins followed by NADPH addition and measured up to 60 mins by LC-MS/MS analysis; assay type: ADME, Microsome; settings: time <=70 min
[7] = target: T2, C-C chemokine receptor type 6 (Homo sapiens) (UniProt P51684); assay: Antagonist activity at CCR6 in human CD4-positive cells assessed as inhibition of CCL20-induced calcium signal up to 10000 nM by FLIPR assay; assay type: functional, cell-based; settings: CD4+ve Th, dose nM <=10000
T2 sequence (whole entry): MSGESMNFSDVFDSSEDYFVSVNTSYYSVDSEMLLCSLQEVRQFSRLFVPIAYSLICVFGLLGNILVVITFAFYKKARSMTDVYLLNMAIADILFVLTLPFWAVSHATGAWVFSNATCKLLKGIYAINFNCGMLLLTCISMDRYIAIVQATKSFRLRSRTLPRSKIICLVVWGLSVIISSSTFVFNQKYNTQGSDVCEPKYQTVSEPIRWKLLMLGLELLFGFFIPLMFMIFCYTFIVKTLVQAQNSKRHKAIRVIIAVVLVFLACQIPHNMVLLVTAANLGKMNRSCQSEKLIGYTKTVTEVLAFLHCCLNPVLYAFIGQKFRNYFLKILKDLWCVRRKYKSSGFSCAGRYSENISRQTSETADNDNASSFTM
Procedure, shortened: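 Cryopreserved activated human CD4+ CCR6-enriched T cells at 2.5×10^6/mL in HBSS/20 mM HEPES/0.005% P-104, loaded with Calcium 4 dye. Compound final 10 µM to 0.035 nM in 0.5% DMSO, followed by CCL20 stimulation. Calcium flux read on FLIPR Tetra. % effect taken relative to on-plate controls; IC50 from a four-parameter logistic fit.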

L929 = assay: Cytotoxicity against mouse L929 cells assessed as reduction in cell viability up to 1000 nM by CellTiter-Glo assay; assay type: cell-based
MDA-MB-231 = assay: Cytotoxicity against human MDA-MB-231 cells assessed as reduction in cell viability up to 1000 nM by CellTiter-Glo assay; assay type: functional, cell-based; settings: dose nM <=1000
Procedure, shortened: (§2)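 Cell viability measured with CellTiter-Glo ATP luminescence at compound concentrations up to 1000 nM.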

MEF = assay: Cytotoxicity against MEF cells assessed as reduction in cell viability up to 1000 nM by CellTiter-Glo assay; assay type: cell-based; settings: mouse; procedure, shortened: as §2
[8] = Efflux ratio in across basolateral to apical side over apical to basolateral side in human Caco2 cells at 10 uM after 90 mins by LC-MS/MS analysis; assay type: ADME, cell-based; settings: Caco-2
Procedure, shortened: (§3)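 Caco-2 cells grown 21–28 days on polycarbonate inserts. TEER and Lucifer Yellow checked before and after the assay. Compound at 10 µM in HBSS with 25 mM HEPES, pH 7.4, tested A-B and B-A, 37 °C for 90 min. Samples quantified by LC-MS/MS against a standard curve.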

[9] = Apparent permeability across apical to basal side in human Caco2 cells at 10 uM after 90 mins by LC-MS/MS analysis; assay type: ADME, cell-based; settings: Caco-2; procedure, shortened: as §3
[10] = target: T1, C-X-C chemokine receptor type 4; assay: Antagonist activity at CXCR4 in human CD4-positive T cells assessed as inhibition of CXCL12-induced calcium signal incubated for 20 mins by FLIPR assay; assay type: functional, cell-based, CD4+ve Th
Target sequence in this assay (P61073 whole entry): as the sequence (P61073 whole entry) above

[11] = target: T3, C-X-C chemokine receptor type 1 (Homo sapiens) (UniProt P25024); assay: Antagonist activity at CXCR1 (unknown origin) stably expressed in HEK293 cells assessed as reduction in IL-8-induced intracellular calcium change up to 10000 nM incubated for 15 mins followed by IL-8-stimulation and measured after 15 mins by cAMP-d2/Eu-Anti-cAM based fluorescence assay; assay type: functional, cell-based; settings: dose nM <=10000, time 30.0 min, in the assay text read “intracellular cAMP change” for “intracellular calcium change”
T3 sequence (whole entry): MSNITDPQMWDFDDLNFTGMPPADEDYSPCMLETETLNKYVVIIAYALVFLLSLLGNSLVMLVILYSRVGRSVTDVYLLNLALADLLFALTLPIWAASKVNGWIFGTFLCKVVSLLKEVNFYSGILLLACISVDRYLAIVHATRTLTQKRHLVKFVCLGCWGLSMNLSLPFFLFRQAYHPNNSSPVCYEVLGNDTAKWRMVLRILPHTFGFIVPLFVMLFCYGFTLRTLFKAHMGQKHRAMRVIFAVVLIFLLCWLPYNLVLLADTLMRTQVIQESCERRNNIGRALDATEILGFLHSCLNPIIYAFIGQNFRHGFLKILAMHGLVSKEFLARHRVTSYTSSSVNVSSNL
Procedure, shortened: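 HEK293 cells overexpressing CXCR1, trypsin-dissociated, 2000 cells/well. Compound in a 10-point 4-fold series, 15 min at rt, then forskolin 4.4 µM plus IL-8 100 nM (in the added solution) for 15 min at rt. cAMP measured with cAMP-d2/Eu-anti-cAMP HTRF, 60 min at rt, read at 665/615 nm.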

CYP3A4 = CYP3A4 (Homo sapiens, UniProt P08684); assay: Inhibition of CYP3A4 in human liver microsomes using midazolam as substrate at 10 uM preincubated for 10 mins followed by NADPH addition and measured after 10 mins by LC-MS/MS analysis relative to control; assay type: ADME; settings: probe midazolam, time 20 min; procedure, shortened: as §1
CYP3A4, sequence (P08684 whole entry): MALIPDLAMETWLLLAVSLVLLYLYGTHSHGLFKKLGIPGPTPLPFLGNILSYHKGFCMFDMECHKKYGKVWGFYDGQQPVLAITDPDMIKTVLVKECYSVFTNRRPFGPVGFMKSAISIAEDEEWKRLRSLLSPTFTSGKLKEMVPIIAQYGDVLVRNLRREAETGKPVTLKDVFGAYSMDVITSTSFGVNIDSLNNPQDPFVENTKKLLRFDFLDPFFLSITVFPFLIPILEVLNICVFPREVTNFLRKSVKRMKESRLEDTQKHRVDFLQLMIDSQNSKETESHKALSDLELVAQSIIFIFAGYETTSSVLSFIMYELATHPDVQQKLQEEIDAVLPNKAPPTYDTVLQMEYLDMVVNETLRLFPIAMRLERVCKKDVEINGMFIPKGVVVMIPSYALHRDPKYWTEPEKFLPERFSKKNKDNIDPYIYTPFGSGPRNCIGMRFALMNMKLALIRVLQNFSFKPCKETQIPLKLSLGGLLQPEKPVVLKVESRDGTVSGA

[12] = Protein binding in rat plasma; assay type: ADME, cell-free; settings: read-out: PPB (converted)
[13] = Intrinsic clearance in rat liver microsomes at 1 uM preincubated for 10 mins followed by NADPH addition and measured up to 60 mins by LC-MS/MS analysis; assay type: ADME, Microsome; settings: time <=70 min, read-out: CLH

Structure (SMILES) | IC50 [1] [nM] | also measured
CN1CCN(c2cc(CN(C)C3CCCc4cccnc43)nc(C3CC3)n2)CC1 (racemic) | 23 | 
CC(C)c1nc(CN(C)C2CCCc3cccnc32)cc(N2CCN(C)CC2)n1 (racemic) | 256 | 
CCc1nc(CN(C)C2CCCc3cccnc32)cc(N2CCN(C)CC2)n1 (racemic) | 25 | 
CCN(Cc1cc(N2CCN(C)CC2)nc(C)n1)C1CCCc2cccnc21 (racemic) | 17 | 
CN1CCN(c2cc(CN(C)C3CCCc4cccnc43)nc(N3CCCC3)n2)CC1 (racemic) | > 10000 | 
CC(C)Oc1nc(CN(C)C2CCCc3cccnc32)cc(N2CCN(C)CC2)n1 (racemic) | 151 | 
Cc1nc(CN(C)[C@H]2CCCc3cccnc32)cc(N2CCN(C)CC2)n1 | 8.8 | Activity (Hepa1-6): inactive; IC50 [2]: 8000 nM; Activity [3]: Active; fraction unbound [4]: 0.11; inhibition at 10 min, 10 µM (CYP2D6): 57%; fraction unbound [5]: 0.01; half-life at 1 µM [6]: 1.6 min; Activity [7]: inactive; Activity (L929): Non-Toxic; Activity (MDA-MB-231): inactive; Activity (MEF): Non-Toxic; efflux ratio at 1.5 h, 10 µM [8]: 0.86; Papp A→B at 1.5 h, 10 µM [9]: 27 ×10⁻⁶ cm/s; IC50 [10]: 0.02 nM; Activity [11]: inactive; inhibition at 10 min, 10 µM (CYP3A4): 48%; fraction unbound [12]: 0.18; CLint scaled at 1 µM [13]: 1570 mL/min/kg
CN1CCN(c2cc(CN(C)[C@H]3CCCc4cccnc43)nc(C(F)(F)F)n2)CC1 | 293 | 
Cc1nc(CN(C)C2CCCc3cccnc32)c(C#N)c(N2CCN(C)CC2)n1 (racemic) | 33 | 
Cc1nc(CN(C)[C@H]2CCCc3cccnc32)cc(N2CCN(C3CC3)CC2)n1 | 70 | 
Cc1nc(CN(C)[C@H]2CCCc3cccnc32)cc(N2CCN(C3COC3)CC2)n1 | 130 | 
Cc1nc(CN(C)[C@H]2CCCc3cccnc32)cc(N2CCN3CCC[C@H]3C2)n1 | 18 | 
Cc1nc(CN(C)[C@H]2CCCc3cccnc32)cc(N2CCC(N3CCN(C)CC3)CC2)n1 | 96 | 
CN1CCN(c2cc(CN(C)C3CCCc4cccnc43)nc(N(C)C)n2)CC1 (racemic) | > 10000 | 
Cc1nc(CN(C)[C@H]2CCCc3cccnc32)cc(N2C[C@@H](C)N(C)[C@@H](C)C2)n1 | 8.3 | 
CN1CCN(c2cc(CN(C)C3CCCc4cccnc43)nc(N)n2)CC1 (racemic) | 23 | 
Cc1nc(CN(CC2CC2)C2CCCc3cccnc32)cc(N2CCN(C)CC2)n1 (racemic) | 51 | 
Cc1nc(CN(C)C2CCCc3cccnc32)cc(N2CCN(C)CC2)n1 (racemic) | 12 | 
CCN1CCN(c2cc(CN(C)[C@H]3CCCc4cccnc43)nc(C)n2)CC1 | 10 | 

Structure (SMILES) | IC50 [1] [nM] | also measured
Cc1nc(CN(C)[C@H]2CCCc3cccnc32)cc(N2CCN(C)[C@@H](C)C2)n1 | 14 | 
CN1CCN(c2cc(CN(C)C3CCCc4cccnc43)nc(N(C)CCO)n2)CC1 (racemic) | 792 | 
Cc1nc(CN(C)[C@H]2CCCc3cccnc32)cc(N2CCN3CCC[C@@H]3C2)n1 | 30 | 
Cc1nc(CN(C)[C@H]2CCCc3cccnc32)cc(N2CCN(C)C[C@H]2C)n1 | 21 | 
Cc1nc(CN(C)[C@H]2CCCc3cccnc32)cc(NCCCN2CCOCC2)n1 | 36 | 
Cc1nc(CN(C)[C@H]2CCCc3cccnc32)cc(N2CCN(C)[C@H](C)C2)n1 | 8.3 | 
CN1CCN(c2cc(CN(C)C3CCCc4cccnc43)nc(-c3ccccc3)n2)CC1 (racemic) | 2890 | 
CC(C)Nc1nc(CN(C)C2CCCc3cccnc32)cc(N2CCN(C)CC2)n1 (racemic) | 930 | 
Cc1nc(CN(C)C2CCCc3cccnc32)c(F)c(N2CCN(C)CC2)n1 (racemic) | 12 | 
CNc1nc(CN(C)C2CCCc3cccnc32)cc(N2CCN(C)CC2)n1 (racemic) | 58 | 
Cc1nc(CN(C)[C@H]2CCCc3cccnc32)cc(N2CCC(N3CCOCC3)CC2)n1 | 101 | 
Cc1nc(CN(C)[C@H]2CCCc3cccnc32)cc(N(C)CCO)n1 | > 10000 | 
CN1CCN(c2cc(CN(C)C3CCCc4cccnc43)nc(N3CCOCC3)n2)CC1 (racemic) | 2440 | 
CCOc1nc(CN(C)C2CCCc3cccnc32)cc(N2CCN(C)CC2)n1 (racemic) | 78 | 
CN1CCN(c2cc(CN(C)C3CCCc4cccnc43)nc(-c3cnn(C)c3)n2)CC1 (racemic) | 1290 | 
COc1nc(CN(C)C2CCCc3cccnc32)cc(N2CCN(C)CC2)n1 (racemic) | 25 | 
Cc1nc(CN(C)[C@H]2CCCc3cccnc32)cc(NCCN2CCOCC2)n1 | 66 | 
CCNc1nc(CN(C)C2CCCc3cccnc32)cc(N2CCN(C)CC2)n1 (racemic) | 105 | 
Cc1nc(CN(C)[C@H]2CCCc3cccnc32)cc(N2CCN(C)C[C@@H]2C)n1 | 14 | 
